Hits are enriched below; roughly 4.1% of the tested compounds scored in any of these assays.
SMARCA2 activ = increases SMARCA2 function in MMTV reporter cells; MG213 cells, MMTV-luciferase reporter, dexamethasone, overnight; actives 1% (n = 370,000); activation, % at 9.1 µM; in the data active = activation above about 7.8%
MC4R ag barr = agonists of human melanocortin 4 receptor (MC4R) beta-arrestin. P32245. U2OS MC4R beta-arrestin complementation, luminescence; percent of melanotan II response, DMSO zero. activation, % at 8.9 µM. actives 0.98% (n = 360,000);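 active = activation above a per-plate cutoff, the mean activation of sample wells on that plate plus 3 SD, cut at about 8% in these data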
MPTP inh = permeability transition pore inhibition; isolated mouse mitochondria, Ca2+ swelling absorbance, 30 min; inhibition, % at 10 µM; actives 1.4% (n = 360,000); AID 602449;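 active = inhibition of 50% or more, scaled per plate between neutral and stimulator controls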
MC4R antagonist = blocks human MC4R cAMP signaling | P32245 | MC4R-expressing cells, MTII-stimulated cAMP, LANCE TR-FRET | inhibition, % at 6.5 µM | actives 0.48% (n = 360,000) | AID 540295;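 active = inhibition above its plate's cutoff, the mean of tested wells on that plate plus 3 SD, cut at about 29% in these data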
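System: U2OS-MC4R stable cell line; Technique: Eu-cAMP/anti-cAMP TR-FRET, emission 671 nm; Repeats: single well per compound; Also added: Melanotan II; Dosing: one concentration, 6.5 µM nominal; Schedule: 30-min compound, 1-h challenge, 1-h detection, room temperature.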
ATG4B inhibitor = ATG4B (human) cysteine protease inhibition; actives 0.51% (n = 340,000); inhibition, % at 8.33 µM; ATG4B cleavage of LC3-PLA2, NBD-HPC fluorescence, 1 h; AID 504462; in the data active = inhibition above about 40%
Target sequence (Q9Y4P1 whole entry, looked up): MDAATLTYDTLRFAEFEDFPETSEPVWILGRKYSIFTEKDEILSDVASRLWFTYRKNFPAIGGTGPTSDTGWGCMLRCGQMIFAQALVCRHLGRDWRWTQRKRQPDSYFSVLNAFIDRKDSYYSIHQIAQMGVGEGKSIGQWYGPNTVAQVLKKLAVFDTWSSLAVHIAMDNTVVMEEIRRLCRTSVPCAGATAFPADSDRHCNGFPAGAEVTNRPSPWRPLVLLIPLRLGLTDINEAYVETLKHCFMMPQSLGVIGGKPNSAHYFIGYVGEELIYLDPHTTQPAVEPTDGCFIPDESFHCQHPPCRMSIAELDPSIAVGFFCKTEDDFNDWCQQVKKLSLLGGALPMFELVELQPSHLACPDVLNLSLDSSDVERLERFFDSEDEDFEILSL
Rh123 counter = membrane potential counter-screen of mitochondrial pore inhibitors; actives 78% (n = 5,000); isolated mitochondria, Rhodamine 123 fluorescence; shares compounds with MPTP inh; inhibition, % at 10 µM; in the data active = inhibition above about 22%
MPTP swell DR = dose response confirmation of mitochondrial permeability transition pore inhibitors. shares compounds with MPTP inh. isolated mitochondria swelling, absorbance. IC50, µM. actives 58% (n = 780); in the data active = IC50 below about 20 µM
MPTP counter DR = MPTP inhibitor counter-screen activity, dose response | shares compounds with MPTP inh | isolated mitochondria counterscreen, fluorescence read-out | IC50, µM | actives 49% (n = 780); in the data active = IC50 below about 80 µM
A number is an active result.

How did COc1ccc(Nc2nc(-c3ccccc3)nc3ccccc23)c(OC)c1 do in these assays?
SMARCA2 activ: inactive; MC4R ag barr: inactive; MPTP inh: inactive; MC4R antagonist: inactive; ATG4B inhibitor: inactive

What do the screens show for `C=CCN1C(=O)[C@H](CC(=O)N2CCN(C(=O)c3ccco3)CC2)[C@@]2(C(=O)OCC)CCCC=C12`?
SMARCA2 activ: inactive

Results for O=C(CSc1nnc(-c2ccco2)n1Cc1ccccc1)c1ccccc1 ?
SMARCA2 activ: inactive; MC4R ag barr: inactive; MPTP inh: inactive; MC4R antagonist: inactive; ATG4B inhibitor: inactive

What do the screens show for `Cc1nc2ccccc2cc1OCc1ccccc1`?
SMARCA2 activ: inactive; MC4R ag barr: 8.5; MPTP inh: 92; MC4R antagonist: inactive; ATG4B inhibitor: inactive; Rh123 counter: 100

What do the screens show for `Cc1nnc(N/N=C/c2cc([N+](=O)[O-])c(N3CCC(C)CC3)cc2N2CCC(C)CC2)n1N`?
SMARCA2 activ: inactive; MC4R ag barr: inactive; MPTP inh: 83.2; MC4R antagonist: inactive; ATG4B inhibitor: inactive; Rh123 counter: 65.8

How did CSc1ccc(NC(=O)NCCCN2CCN(c3ccccc3F)CC2)cc1 do in these assays?
MC4R ag barr: inactive; MPTP inh: 62; MC4R antagonist: inactive; ATG4B inhibitor: inactive; Rh123 counter: inactive; MPTP swell DR: inactive; MPTP counter DR: 29

Results for CC(=O)N(C)C[C@@H]1OCc2ccccc2-c2c(n(C)c3ccccc23)C(=O)N([C@@H](C)CO)C[C@@H]1C ?
SMARCA2 activ: inactive

Results for CC(=O)N1N=C(c2ccc(C(C)(C)C)cc2)OC1(C)C ?
SMARCA2 activ: inactive; MC4R ag barr: inactive; MPTP inh: 68.8; MC4R antagonist: inactive; ATG4B inhibitor: inactive; Rh123 counter: inactive; MPTP swell DR: 15.7; MPTP counter DR: 17.8

What do the screens show for `O=C(/C=C/c1cc([N+](=O)[O-])ccc1OC(F)F)Nc1ccc(OC(F)F)cc1`?
SMARCA2 activ: inactive; MC4R ag barr: inactive; MPTP inh: inactive; MC4R antagonist: inactive; ATG4B inhibitor: inactive

How did NC(N)=NN=C1c2ccccc2-c2ccccc21 do in these assays?
SMARCA2 activ: inactive; MC4R ag barr: inactive; MPTP inh: inactive; MC4R antagonist: inactive; ATG4B inhibitor: inactive

What do the screens show for `CN1CCN(c2ccc(-c3cccc(NC(=O)COc4ccc(Cl)cc4Cl)c3)nn2)CC1`?
SMARCA2 activ: inactive; MC4R ag barr: inactive; MPTP inh: 74.4; MC4R antagonist: inactive; ATG4B inhibitor: inactive; Rh123 counter: inactive; MPTP swell DR: 18.9; MPTP counter DR: inactive

Results for Oc1ccc(Br)cc1/C=N/n1cnc2ccccc21 ?
SMARCA2 activ: inactive; MC4R ag barr: inactive; MPTP inh: 73.5; MC4R antagonist: inactive; ATG4B inhibitor: inactive; Rh123 counter: 66.8

How did COc1ccc(C2C(C(C)=O)=C(C)N=c3s/c(=C\c4ccco4)c(=O)n32)c(OC)c1 (stereo unspecified) do in these assays?
SMARCA2 activ: inactive; MC4R ag barr: inactive; MPTP inh: inactive; MC4R antagonist: inactive; ATG4B inhibitor: inactive

Results for CCCN1CCS(=O)(=O)N(Cc2cn(Cc3ccc(F)cc3)nn2)C(C(=O)OC)C1 (stereo unspecified) ?
SMARCA2 activ: inactive

How did CCn1c(SCC(=O)Nc2ccccc2-c2ccccc2)nnc1-c1ccc(Cl)cc1 do in these assays?
SMARCA2 activ: inactive

Results for O=C(Nc1ccc(-c2ccccc2)cc1)c1ccccc1 ?
SMARCA2 activ: inactive; MC4R ag barr: inactive; MPTP inh: inactive; MC4R antagonist: inactive; ATG4B inhibitor: inactive

How did COc1ccc(CC(NC(C)=O)C(=O)N2CCN(C(=O)Nc3ccc(Cl)cc3)CC2)cc1OC (stereo unspecified) do in these assays?
SMARCA2 activ: inactive; MC4R ag barr: inactive; MPTP inh: 55; MC4R antagonist: inactive; ATG4B inhibitor: inactive; Rh123 counter: 73

How did Cc1cc(C)cc(NC(=S)Nc2ccc(Cl)c(Cl)c2)c1 do in these assays?
SMARCA2 activ: inactive; MC4R ag barr: inactive; MPTP inh: 102.8; MC4R antagonist: inactive; ATG4B inhibitor: inactive; Rh123 counter: 88.8

What do the screens show for `Cc1ccc(C2CC2C(=O)NNC(=S)Nc2cccc(Cl)c2)cc1` (stereo unspecified)?
SMARCA2 activ: inactive; MC4R ag barr: inactive; MPTP inh: 61; MC4R antagonist: inactive; ATG4B inhibitor: inactive; Rh123 counter: 70

What do the screens show for `COc1ccc(C(=S)N2CCC(C(N)=O)CC2)cc1Br`?
SMARCA2 activ: inactive; MC4R ag barr: inactive; MPTP inh: inactive; MC4R antagonist: inactive; ATG4B inhibitor: inactive

Results for COC(=O)[C@]12C[C@H](CC(=O)NCc3cccs3)C(=O)N(Cc3ccc4c(c3)OCO4)C1=C[C@H](C(C)(C)C)O[C@@H]2C ?
SMARCA2 activ: inactive

Results for Nc1nc2ccccc2n1CCOc1ccccc1Cl ?
SMARCA2 activ: inactive; MC4R ag barr: inactive; MPTP inh: 74; MC4R antagonist: inactive; ATG4B inhibitor: inactive; Rh123 counter: inactive; MPTP swell DR: 9; MPTP counter DR: 27

What do the screens show for `O=C(CCSc1nnc2ccccn12)Nc1ccc(F)cc1`?
SMARCA2 activ: inactive; MC4R ag barr: inactive; MPTP inh: inactive; MC4R antagonist: inactive; ATG4B inhibitor: inactive

Results for O=C(CSc1nnc(-c2cccnc2)n1Cc1ccco1)Nc1ccc(F)cc1Cl ?
SMARCA2 activ: inactive

How did C=CCn1c2ccccc2c2nnc(SCCN3CCCCC3)nc21 do in these assays?
SMARCA2 activ: inactive; MC4R ag barr: inactive; MPTP inh: inactive; MC4R antagonist: inactive; ATG4B inhibitor: inactive

What do the screens show for `CN(C)c1cc[n+](CC(=O)Nc2ccc(Oc3ccccc3)cc2)cc1`?
SMARCA2 activ: inactive; MC4R ag barr: inactive; MPTP inh: 70.4; MC4R antagonist: inactive; ATG4B inhibitor: inactive; Rh123 counter: 55.8

How did Cc1cccc(Nc2nc(NCc3ccco3)c3ccccc3n2)c1 do in these assays?
SMARCA2 activ: inactive; MC4R ag barr: inactive; MPTP inh: 90.8; MC4R antagonist: inactive; ATG4B inhibitor: inactive; Rh123 counter: 90.3

How did Cc1ccc(NC(=O)c2ccc(OC(F)(F)F)cc2)cc1S(=O)(=O)N(C)C do in these assays?
SMARCA2 activ: inactive; MC4R ag barr: inactive; MPTP inh: 78; MC4R antagonist: inactive; ATG4B inhibitor: inactive; Rh123 counter: 86

How did CCCCc1ccc(S(=O)(=O)NNC(=S)NCc2ccco2)cc1 do in these assays?
SMARCA2 activ: inactive; MC4R ag barr: inactive; MPTP inh: 83; MC4R antagonist: inactive; ATG4B inhibitor: inactive; Rh123 counter: 65

Assay outcomes from PubChem BioAssay.
